This note sets out measurements from ChEMBL document CHEMBL4513216, “Probing the Open Global Health Chemical Diversity Library for Multistage-Active Starting Points for Next-Generation Antimalarials” (ACS Infect Dis, 2020).

A short description of this series: Toxicity liver stage against HepG2, at 10uM. In kind it is cell-based. Set-up: test concentration 10 uM, cell line HepG2-A16-CD81EGFP. To be noted: human, HepG2-A16-CD81EGFP cells; read-out: INHIBITION
Summed up: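 Uninfected HepG2-A16-CD81EGFP cells, 3 × 10^3 per well, 1536-well, plated on prespotted compound at 10 μM final, parasite-free screening media added to match infected plates; puromycin 10 μM positive, DMSO 0.5% negative; run in parallel with 48 h PbLuc assay at 37 °C, 5% CO2; viability by CellTiter-Glo luminescence, normalized to controls.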

Consider `Cc1c(C)n(Cc2ccccn2)c2nc3c(c(N)c12)CCCCC3`, for which the cytotoxicity at 10 µM stood at 3.3%.

On to `O=C(NS(=O)(=O)c1cc(Cl)sc1Cl)c1cccc2c1OCCO2`, for which the cytotoxicity at 10 µM amounted to 5.32%.

Regarding `COc1cccc(C(C(=O)O)N2CCCN(C3CCCC3)CC2)c1OC` (stereo not drawn), the cytotoxicity at 10 µM is -11.3%.

Regarding `CC(C)c1nn(C)cc1CNCc1cccnc1N(C)C`, the cytotoxicity at 10 µM is -1.96%.

For `Cc1cc(N2CCC(n3cc(CN4CCC[C@@H]4CO)nn3)CC2)ccn1`, the cytotoxicity at 10 µM was determined as 4.9%.

As to `Cn1c(N2CCOCC2)nc2cc(C(=O)NCC(F)(F)F)ccc21`, the cytotoxicity at 10 µM was 1.85%.

`Cc1cc2c(cc1CN1CCCCC1CCn1ccnc1C)OCO2` (stereo not drawn): the cytotoxicity at 10 µM is 3.09%.

`Cn1cc(CN2CCCC(c3nc(O)cc(-c4cccs4)n3)C2)cn1` (stereo not drawn): the cytotoxicity at 10 µM is -5.89%.

For the compound `CCc1sc(-c2nnc(CNC(C)Cn3cccn3)o2)cc1C` (stereo not drawn), the cytotoxicity at 10 µM was 0.749%.

On to `COCCN1CCCC(O)(CN2CCN(Cc3ccncc3)CC2)C1=O` (stereo not drawn), for which the cytotoxicity at 10 µM was -8.24%.

Turning to `COCC(=O)N1CCC2(CCC2NC(=O)c2ccn(C)c2)CC1` (stereo not drawn), the cytotoxicity at 10 µM is -76.4%.

As to `COCCN1CCN(CC(=O)N(C)Cc2ccsc2)CC1`, the cytotoxicity at 10 µM was -153%.

Regarding `O=C(c1ccco1)N1CCC(n2nc(-c3cccs3)ccc2=O)CC1`, the cytotoxicity at 10 µM is -32.3%.

For `CCN1CCCC1CNC(=O)CCSc1ccc2c(c1)OCCO2` (stereo not drawn), the cytotoxicity at 10 µM is -1.58%.

Regarding `Cc1c(Cl)c(C(F)(F)F)nn1C(C)C(=O)NC1CCN(C)CC1` (stereo not drawn), the cytotoxicity at 10 µM is -3.13%.

For `COCCN1CCc2ncnc(NC3CC3)c2CC1`, the cytotoxicity at 10 µM came to 5.62%.

Turning to `O=C1N[C@@H]2CCN(C(=O)C3CC3)[C@@H]2C(=O)N1c1ccccc1`, the cytotoxicity at 10 µM was determined as 1.44%.

For the compound `CCCC(=O)NCc1cc(Br)c(OC)c(OC)c1`, the cytotoxicity at 10 µM is 1.11%.

Regarding `CCC(C)NC(=O)c1ccc(-c2ccco2)[nH]c1=O` (stereo not drawn), the cytotoxicity at 10 µM is -5.05%.

Consider `Cc1nc(C2CCCN2Cc2nccn2CC(F)(F)F)no1` (stereo not drawn), for which the cytotoxicity at 10 µM is -16.5%.

As to `Cc1cnc(NC(C)Cc2cccnc2)nc1N(C)C` (stereo not drawn), the cytotoxicity at 10 µM is -4.03%.

Regarding `CCCC(C)(C)NC(=O)c1cnc(C)s1`, the cytotoxicity at 10 µM came out at 4.51%.

As for `CSCC(C)(O)CNC(=O)c1ccc(F)cc1Br` (stereo not drawn), the cytotoxicity at 10 µM was 0.369%.

For the compound `Cc1noc(C)c1CN1C[C@@H]2CC(F)(F)C[C@@H]2C1`, the cytotoxicity at 10 µM was -2.58%.

As for `CS(=O)(=O)N1CCCCC12CCCN(Cc1nccs1)C2` (stereo not drawn), the cytotoxicity at 10 µM was found to be 9.94%.

For `O=C(c1csnn1)N1CCCC(n2cncn2)C1` (stereo not drawn), the cytotoxicity at 10 µM was found to be 5.81%.

In the case of `CCOc1cc(C)nc(N2CCN(C(=O)c3ccc[nH]3)CC2)n1`, the cytotoxicity at 10 µM was -4%.

Turning to `CC(C)(O)CN1CCN(C(=O)c2ccn(-c3cccc(F)c3)n2)CC1`, the cytotoxicity at 10 µM is -3.53%.

Take `CN1CCCCC1c1cncc(N2CCC(O)CC2)n1` (stereo not drawn): the cytotoxicity at 10 µM amounted to 2.54%.

`O=C1CCCN1Cc1nnn2c1CN(c1ncccn1)CCC2`: the cytotoxicity at 10 µM was -0.0499%.

Take `Cc1c2c(C(F)F)cc(SCC(=O)O)nc2nn1C`: the cytotoxicity at 10 µM is -9.38%.

`COc1cccc(CNC(=O)c2ccccc2-n2cnc(CN)c2)c1`: the cytotoxicity at 10 µM was -17%.

`CCO[C@@H]1CC[C@H]2[C@H]1OCCN2CC1CCC1`: the cytotoxicity at 10 µM came out at 11.2%.

For `COCCNc1nc2c(c(NCc3ccncc3)n1)CCNCC2`, the cytotoxicity at 10 µM was -2.18%.

For `COC(=O)CC(c1ccc(OC)c(O)c1)c1oc(C)cc(=O)c1O` (stereo not drawn), the cytotoxicity at 10 µM is -0.634%.

Take `Cn1cc(C(=O)NCc2ccc(N3CCNC(=O)C3)c(F)c2)cn1`: the cytotoxicity at 10 µM was -2.97%.

For the compound `Cc1cc(C(=O)NS(C)(=O)=O)ccc1I`, the cytotoxicity at 10 µM is 6.85%.

`CCN(CC)S(=O)(=O)N1C[C@H]2CC[C@@H](C1)N(Cc1cscn1)C2=O`: the cytotoxicity at 10 µM was -21.1%.

With `CC(C)c1nc2c(n1C)CCN(Cc1cccc(C(N)=O)c1)C2`, the cytotoxicity at 10 µM was -7.39%.

Take `CCCc1n[nH]c(C2CN(CCNC3CCCCC3)CCO2)n1` (stereo not drawn): the cytotoxicity at 10 µM worked out at 2.75%.

`COCCN1C(=O)[C@@H]2CC[C@H]1CN(C(=O)Cc1ccc(O)c(Cl)c1)C2`: the cytotoxicity at 10 µM is -4.26%.

Regarding `Cc1nc(C)n(CC(C)C(=O)N2CCC(NS(C)(=O)=O)CC2)n1` (stereo not drawn), the cytotoxicity at 10 µM was -4.4%.

Consider `Cc1cnn(-c2cncc(C(N)=O)c2)c1`, for which the cytotoxicity at 10 µM worked out at 3.04%.

For `CN(Cc1ccc(CCC(C)(C)O)cc1)Cc1cccc(O)c1`, the cytotoxicity at 10 µM was -7.43%.

In the case of `CC(C)NC(=O)N1CCc2c(CNc3ncccn3)cncc2C1`, the cytotoxicity at 10 µM amounted to 5.83%.

With `COC(=O)N1CCCCC1C(=O)N(C)Cc1cc(-c2cccnc2)no1` (stereo not drawn), the cytotoxicity at 10 µM is 0.83%.

Take `Cc1ccccc1C(C(=O)NCCSC(C)C)N(C)C` (stereo not drawn): the cytotoxicity at 10 µM turned out to be 9.38%.

Regarding `O=C(CCCc1ccccn1)N1CCOc2ccc(F)cc21`, the cytotoxicity at 10 µM is 9.81%.

In the case of `COCc1ccccc1C(=O)NCC(O)c1ccccc1F` (stereo not drawn), the cytotoxicity at 10 µM was -3.67%.

For the compound `CCOC(=O)[C@H]1[C@@H](O)C(=O)N(C)C12CCN(C(=O)c1ccccc1)CC2`, the cytotoxicity at 10 µM was -6.53%.

`CN(Cc1nc(CS(C)(=O)=O)no1)c1ccccc1`: the cytotoxicity at 10 µM is 4.04%.

On to `CCC(C)N(Cc1ccsc1)C(=O)c1ccc(CO)cc1` (stereo not drawn), for which the cytotoxicity at 10 µM was 4.26%.

`CCN1CC(C(=O)NCCOc2ccc3c(c2)OCO3)CC1=O` (stereo not drawn): the cytotoxicity at 10 µM is -2.34%.

Consider `Cn1cnnc1C1CCCN(C(=O)NCc2ccc3c(c2)OCO3)C1` (stereo not drawn), for which the cytotoxicity at 10 µM was -1.9%.

For the compound `Cn1cc(CNC2CCc3ncnn3C2)c(-c2ccncc2)n1` (stereo not drawn), the cytotoxicity at 10 µM was -8.55%.

For the compound `O=C(Cc1ccc(-n2cccn2)cc1)N1CCCC(n2cccn2)C1` (stereo not drawn), the cytotoxicity at 10 µM was 4.6%.

On to `CCN1CCC(CNC(=O)C2(c3ccc(F)cc3)CC2)C1` (stereo not drawn), for which the cytotoxicity at 10 µM is -23%.

In the case of `CCOc1ccc(NC(C)C(=O)Nc2cc(C)no2)cc1` (stereo not drawn), the cytotoxicity at 10 µM was found to be 7.04%.

On to `CCN(CC)CCn1cc(NC(=O)CNc2ccccc2OC)cn1`, for which the cytotoxicity at 10 µM was 6.19%.

Consider `NCCC(=O)NCC1(O)CCCN(c2ccnc3cccnc23)C1` (stereo not drawn), for which the cytotoxicity at 10 µM was determined as 0.72%.

For the compound `CN(Cc1cccs1)C(=O)CN1CCCCC1Cn1cncn1` (stereo not drawn), the cytotoxicity at 10 µM turned out to be 8.97%.

As for `CCNC(=O)CS(=O)(=O)NC1CCC(C)CC1` (stereo not drawn), the cytotoxicity at 10 µM was -4.57%.

Take `Cc1cccc(CN2CCC3(CCN(c4ccccn4)C3)C2=O)c1` (stereo not drawn): the cytotoxicity at 10 µM was found to be 9.3%.

On to `O=C(NC1CC1)N1CCn2c(Cn3cccn3)cnc2C1`, for which the cytotoxicity at 10 µM is -72.8%.

Turning to `CCn1cc(CN2CCCN(C(=O)C3=NN(C)C(=O)CC3)CC2)cn1`, the cytotoxicity at 10 µM worked out at 3.54%.

For `Cn1cc(CN2CCCC3(CCN(C(=O)c4ccoc4)C3)C2)cn1` (stereo not drawn), the cytotoxicity at 10 µM was -71.9%.

`COCCN1CCCC2(CCN(c3nc(C)nc4ccsc34)C2)C1=O` (stereo not drawn): the cytotoxicity at 10 µM was 10.7%.

Regarding `CCSCC(C)NCc1nn(C)c2ccc(C)cc12` (stereo not drawn), the cytotoxicity at 10 µM worked out at 1.71%.

Regarding `CCNS(=O)(=O)c1cccc(CSC)c1`, the cytotoxicity at 10 µM amounted to 5.5%.

Turning to `COc1ccc(OC)c(C2CCN(C(=O)C3CCC(O)CC3)C2)c1` (stereo not drawn), the cytotoxicity at 10 µM is -1.65%.

For `Cc1cc(C2CCCN(C(=O)Cc3csc(C(C)C)n3)C2)n[nH]1` (stereo not drawn), the cytotoxicity at 10 µM was -7.27%.

For the compound `CCNC(=O)C1CCN(Cc2csc(-c3ccc(C)o3)n2)CC1`, the cytotoxicity at 10 µM is 6.26%.

Consider `CCCC(=O)N(CCCN1CCOCC1)c1nc2c(Cl)cccc2s1`, for which the cytotoxicity at 10 µM was -12.8%.

Regarding `Cc1ccc(Cn2cc(C)c(N)n2)cc1`, the cytotoxicity at 10 µM was -0.751%.

Take `CCOCc1ncn2c1CN(C(=O)Nc1cccc(F)c1)CC2`: the cytotoxicity at 10 µM was 1.03%.

In the case of `CNC(=O)c1cccc(C2CNCCN2C(=O)c2cccc(F)c2)c1` (stereo not drawn), the cytotoxicity at 10 µM is -7.9%.

With `CN(Cc1nnc2ccccn12)C(=O)CCNC(=O)C(C)(C)C`, the cytotoxicity at 10 µM turned out to be 12.5%.

Regarding `CC(C#N)CSc1ccccc1NCC(=O)NCc1cccs1` (stereo not drawn), the cytotoxicity at 10 µM was determined as 2.13%.

In the case of `CC(C)(NCC(=O)NCC1CC1)c1ccc2c(c1)OCCO2`, the cytotoxicity at 10 µM is -9.8%.

Turning to `CCN(CC)C(=O)c1cc(Br)cc(S(=O)(=O)N2CCOCC2)c1F`, the cytotoxicity at 10 µM is -2.43%.

Take `Cc1ccc(C(=O)NCc2ccc(N3CCCC(C(N)=O)C3)cc2)o1` (stereo not drawn): the cytotoxicity at 10 µM is 0.742%.

As for `CCc1ocnc1C(=O)N1CCC2(CCCN(CC(C)(C)C)C2=O)C1` (stereo not drawn), the cytotoxicity at 10 µM amounted to 7.79%.

As to `Cc1cc(N[C@H](CO)c2ccccc2)n2nc(C)cc2n1`, the cytotoxicity at 10 µM is -1.58%.

As for `COCC(=O)NC(c1ccc(Cl)cc1)c1noc(C)n1` (stereo not drawn), the cytotoxicity at 10 µM was 6.66%.

Regarding `N#CC1(C(=O)N2CCOC(c3ccc(F)cc3)C2)CCCC1` (stereo not drawn), the cytotoxicity at 10 µM was -3.3%.

For the compound `O=C(O)c1ccc(CN2CCC(c3ccnc4ccnn34)CC2)cc1`, the cytotoxicity at 10 µM was -29.9%.

For the compound `Cc1cc(NC(C)c2nncn2C2CCCC2)n2nc(C)cc2n1` (stereo not drawn), the cytotoxicity at 10 µM amounted to 5.99%.

On to `CCC(Nc1nc(CCN)nc2ccccc12)c1cc(C)ccn1` (stereo not drawn), for which the cytotoxicity at 10 µM is -12.9%.

As for `C=C(C)CNC1CCCN(Cc2noc(C3CC3)n2)C1` (stereo not drawn), the cytotoxicity at 10 µM is -4.56%.

As for `Cn1cc(CN2CCc3nc4sccc4c(=O)n3CC2)cn1`, the cytotoxicity at 10 µM is -2.19%.

With `O=S(=O)(C1CC1)N1Cc2[nH]nc(COCC3CC3)c2C1`, the cytotoxicity at 10 µM was found to be 16.4%.

As for `CCS(=O)(=O)N1CCC2(CCC(N3CCCC3)c3ccccc32)CC1` (stereo not drawn), the cytotoxicity at 10 µM came to 0.257%.

In the case of `CCN(c1ccc(C(=O)N2CCCCCC2)cc1)S(=O)(=O)CC`, the cytotoxicity at 10 µM is -2.25%.

In the case of `CO[C@H]1CN(C(=O)c2cc3ccccc3[nH]2)CC[C@H]1N`, the cytotoxicity at 10 µM was determined as 11%.

As to `COCCN1C[C@@H](C(=O)O)[C@H](c2ccccc2C)C1`, the cytotoxicity at 10 µM turned out to be 3%.

Consider `Cc1nc(CN2CCO[C@H]3[C@@H](Oc4ccccn4)CC[C@@H]32)cs1`, for which the cytotoxicity at 10 µM was 2.4%.

Take `O=C(NCc1ccccc1)N1CCC(Oc2ncccc2Cl)CC1`: the cytotoxicity at 10 µM was 17%.

Turning to `COc1ccc(CNC(=O)Nc2ccc(=O)n(C)c2)cc1`, the cytotoxicity at 10 µM came to 1.92%.
